Screening data as filed in PubChem BioAssay.
Rows were chosen to be rich in hits. Some 3% of all compounds tested hit in one or more screens of this group.
PfHsp90 set2: growth inhibition of yeast expressing Plasmodium Hsp90. inhibition, % at 9.4 µM. 310,000 compounds, 0.32% hits. S. cerevisiae expressing PfHsp90, BacTiter-Glo ATP, 48 h; yeast lacking PDR1 and PDR3 efflux regulators. AID 504621;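 active means every replicate shows inhibition above about 80%, whatever the replicate mean, limit read from the data; inconclusive means mean inhibition reaches the set limit but some replicate falls short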;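 further: 0% = DMSO neutral controls and 100% = 20 µM radicicol positive controls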
CaV13 ICDI inh: Disruptors of the CACNA1D IQ motif to Ca2+-dependent inactivation inhibitor domain association, primary screening, Förster resonance energy transfer in intact living … | HEK cells, CFP/YFP FRET ICDI-IQ, plate reader, 10 min; percent FRET-ratio fall versus neutral wells | 340,000 compounds, 0.098% hits | inhibition, % at 12.3 µM;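 active means mean replicate inhibition of at least 30% and at least 1% of replicates passing that level; inconclusive means only one of the two criteria is met; inactive means neither criterion is met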;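 further: 0% = median of the neutral control wells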
PvdQ inh: P. aeruginosa PvdQ acylase inhibition. purified PvdQ acylase, fluorescence plate reader. 340,000 compounds, 0.063% hits. inhibition, % at 10 µM; in the data active means inhibition above about 30%, passing the limit was not always enough; inconclusive means no clear call, values can overlap the other calls;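 further: 0% = vehicle neutral wells and 100% = reference inhibitor wells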
HSF-1 act: increases HSF-1 driven luciferase reporter signal; NIH3T3-HGL HSF-1 luciferase reporter, MG132, 8 h; 100% = twice DMSO control signal; activation, % at 9 µM; 300,000 compounds, 1.7% hits;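 active means mean replicate activation of at least 50% with a set share of replicates each reaching 50%; inconclusive means only one of those two conditions met; inactive means mean below 50% and too few replicates reaching it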;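 further: 0% = median of the neutral control wells and 100% = twice that signal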
T cruzi repl: blocks replication of Trypanosoma cruzi; T. cruzi beta-gal in NIH3T3, luminescence, 90 h; inhibition, % (no concentration beside the values); 300,000 compounds, 1.4% hits; AID 1885;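 active means mean inhibition across valid replicates above about 55%, limit read from the data; inconclusive means mean below that limit but half or more replicates reach it; inactive means mean below it, under half of replicates reach it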;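 further: signal also drops with host cell toxicity which is not excluded here; 0% = plate median of DMSO wells and 100% = zero luminescence signal; higher percent means less beta-gal luminescence so fewer parasites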
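Material: NIH/3T3 host cells with β-galactosidase reporter T. cruzi; Input: 5,000 host fibroblasts per well; Medium: DMEM, 2% fetal bovine serum; Compound: 50 nL DMSO compound solution per well; Schedule: 3 h host attachment, then at least 90 h co-culture; Detection: luminescent β-galactosidase signal after 60 min lysis.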
N-glyco inh: N-linked glycosylation inhibition. D54 ERlucT glycosylation luciferase reporter, 24 h; percent of 100 nM tunicamycin response. 360,000 compounds, 0.23% hits. reporter increase, % at 12.5 µM;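 active means mean luciferase reporter signal, scaled so untreated is 0 and the glycosylation-blocking control 100, at or above a set limit in every replicate; inconclusive means mean reaches the limit but not every replicate does; inactive means mean below the limit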;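 further: luciferase carries N-glycosylation sites so blocking glycosylation raises the light; 0% = median of neutral control wells and 100% = median of 100 nM tunicamycin wells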
The depositor's hits bear a star.

For COc1cccc(CNc2cnc3ccccc3c2)c1O the results were PfHsp90 set2 13, CaV13 ICDI inh -9, PvdQ inh -8, HSF-1 act 73*, T cruzi repl -1 and N-glyco inh -8.
For COc1cc(N/N=C/c2ccccc2O)ncn1 the results were PfHsp90 set2 -14, CaV13 ICDI inh -6, PvdQ inh -9, HSF-1 act 65*, T cruzi repl -7 and N-glyco inh 1.
N#C/C(=C\c1ccc(N2CCOCC2)o1)C(=O)NC1CCCCC1 was read as PfHsp90 set2 -2, CaV13 ICDI inh -2, PvdQ inh 5, HSF-1 act 6, T cruzi repl 24 and N-glyco inh 2.
For CCCCCCC12Cc3cc(OC)c(OC)cc3C(O1)C1=C(O2)C(C)(C)CCC1=O (stereo not given) the results were CaV13 ICDI inh -4.
For CC(=O)C1=C(C)N(Cc2ccc(Cl)cc2)C(=S)NC1c1ccccc1 (stereo not given) the results were CaV13 ICDI inh -2.
Screening Cc1cccc(Nc2nc(-c3ccc(O)c(O)c3)cs2)n1 returned PfHsp90 set2 20, CaV13 ICDI inh -19, PvdQ inh -1, HSF-1 act -1, T cruzi repl -80 and N-glyco inh 0.
For Brc1ccc(-c2ccc(/C=N/Nc3nc4ccccc4[nH]3)o2)cc1 the results were PfHsp90 set2 20, CaV13 ICDI inh -5, PvdQ inh -6, HSF-1 act 163*, T cruzi repl 62* and N-glyco inh -4.
`CCCCCCCC[n+]1cccc2c3ccccc3ccc21` gave PfHsp90 set2 -48, CaV13 ICDI inh -19, PvdQ inh -13, HSF-1 act -12, T cruzi repl 68* and N-glyco inh inconclusive.
`O=[N+]([O-])c1ccc(N2CCOCC2)cc1O` gave PfHsp90 set2 16, CaV13 ICDI inh 6, PvdQ inh 2, HSF-1 act 10, T cruzi repl -5 and N-glyco inh 3.
Screening CCn1c(SCC(=O)NC2CCCC2)nc2c(c1=O)SCC2 returned CaV13 ICDI inh -9 and N-glyco inh 0.
CCN(c1ccccc1)S(=O)(=O)c1ccc(OC)c(NC(=O)Cc2ccc(F)cc2)c1 was read as PfHsp90 set2 18, CaV13 ICDI inh -3, PvdQ inh -10 and N-glyco inh -6.
Screening Cc1ccc(-c2cc(-c3ccc(C)o3)nc(N)c2C#N)cc1 returned PfHsp90 set2 10, CaV13 ICDI inh -5, PvdQ inh 4, HSF-1 act 10, T cruzi repl 17 and N-glyco inh -1.
`Clc1ccc(C2=NN(c3ccccc3)C(c3ccco3)C2)cc1` (stereo not given) gave PfHsp90 set2 -1, CaV13 ICDI inh -4, PvdQ inh -5, HSF-1 act 17, T cruzi repl 19 and N-glyco inh -1.
Screening CCOC(=O)CN1CCCc2nc(-c3ccc(OC)cc3)ccc21 returned CaV13 ICDI inh -9.
Screening Cc1[nH]c2ccccc2c1CCNC(=O)c1ccc2c(c1[N+](=O)[O-])C(=O)c1ccccc1C2=O returned PfHsp90 set2 -8, PvdQ inh -9, HSF-1 act 58*, T cruzi repl 18 and N-glyco inh 1.
CCn1c(/C=C/c2c[nH]c3ccccc23)nc2ccccc2c1=O was read as PfHsp90 set2 -5, CaV13 ICDI inh -104, PvdQ inh 0, HSF-1 act 81*, T cruzi repl 2 and N-glyco inh -7.
`CC1=CN2C(=N)/C(=C/c3ccc([N+](=O)[O-])o3)C(=O)N=C2S1` gave PfHsp90 set2 97*, CaV13 ICDI inh -4, PvdQ inh 4, HSF-1 act 75*, T cruzi repl 23 and N-glyco inh 2.
Screening Cn1nc([N+](=O)[O-])c(C(C#N)c2nc3ccccc3n2C)c(Cl)c1=O (stereo not given) returned PfHsp90 set2 -16, CaV13 ICDI inh -8, PvdQ inh -9, HSF-1 act 61*, T cruzi repl -10 and N-glyco inh 7.
